H69AR inhibit: blocks growth of human H69AR lung tumor cells. viability, % at 10 µM. hit rate 6% among 85,000. H69AR lung tumor viability, ATP luminescence, 72 h; active compounds read low;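 active = viability at or below 40%; inactive = viability above 40%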;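 note: multidrug resistant small cell line overexpressing MRP-1 efflux transporter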
HUVEC inhibit: human endothelial cell proliferation inhibition. HUVEC proliferation, CellTiter-Glo luminescence, 72 h; active compounds read low. viability, % at 10 µM (by protocol). hit rate 1.1% among 86,000. AID 648;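 active = viability at or below 30%; inactive = viability above 30%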
Fibroblast inh: blocks proliferation of human lung fibroblasts | LL 47 human lung fibroblast viability, ATP luminescence; active compounds read low | viability, % at 10 µM | hit rate 1.1% among 85,000 | AID 719;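 active = viability at or below 50% in the single dose screen; inactive = viability above 50%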;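 note: compound exposure lasted 72 h before the ATP readout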
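Benchmarks: Cell-only wells, no compound | Test system: LL 47 human lung fibroblasts, passage 12 or lower | Input: 1,150 cells/well | Measured by: CellTiter-Glo luminescence measuring cellular ATP | Medium: IMEM, 15% FBS supplement | Schedule: Overnight attachment after seeding, then 72 h compound exposure at 37 °C | Doses: Compound addition at 0.1% DMSO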
HCT116 bCat-KO: beta-catenin-lacking colon tumor cell growth suppression | hit rate 1.5% among 140,000 | HCT116 beta-catenin knockout viability, CellTiter-Glo, 60 h; active compounds read low | viability, % at 10 µM;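 active = viability at or under a set limit, the compound median less 4 SD, cut at about 6% in these data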
HCT116 PTEN-null: growth suppressors of cells with PTEN tumor suppressor deletion; HCT116 PTEN-null viability, CellTiter-Glo, 60 h; active compounds read low; viability, % at 10 µM; hit rate 1.2% among 140,000; AID 827;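 active = viability at or below a set limit, 4 SD under the median of all tested compounds, cut at about 3.7% in these data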;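 note: PTEN knockout HCT116 line with beta catenin targeted HCT116 as companion control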
Large screens that a line does not name were inactive. This excerpt belongs to a sample that is enriched for hits.

O=C(NC1CCCC1)c1ccc(S(=O)(=O)N2CCOCC2)cc1	none
CCCOc1c(OC)cccc1C1CC(=O)Nc2cc3c(cc21)OCCO3 (centres undefined)	H69AR inhibit 15
COc1ccc(C2=CC(c3c(C)nn(-c4ccccc4)c3Cl)n3nnnc3N2)cc1OC (centres undefined)	H69AR inhibit 24.5
COc1ccc(-c2nc(Cn3c(SCc4ccccc4F)nc4ccncc43)c(C)o2)cc1	H69AR inhibit 14, Fibroblast inh 40
Cc1cccc(-n2c(Cc3ccccc3)nnc2SCc2ccc([N+](=O)[O-])cc2)c1	none (no result: H69AR inhibit, HUVEC inhibit, Fibroblast inh)
C/C(=C1/C(=O)N(c2ccc([N+](=O)[O-])cc2)N=C1c1ccccc1)N(C)C	HCT116 bCat-KO 3.3, HCT116 PTEN-null 2.2 (no result: H69AR inhibit, HUVEC inhibit, Fibroblast inh)
Cc1oc(-c2ccc(Cl)cc2)nc1CN1CCCC(C(=O)NCc2ccccn2)C1 (centres undefined)	none
OCCNc1c2ccccc2nc2c(F)c(F)c(F)c(F)c12	HCT116 bCat-KO 1.5, HCT116 PTEN-null 1.1 (no result: H69AR inhibit, HUVEC inhibit, Fibroblast inh)
CCOc1c(OC)cccc1C1CC(=O)Nc2cc(OC)c(OC)cc21 (centres undefined)	none (no result: H69AR inhibit, HUVEC inhibit, Fibroblast inh)
O=C(Cc1cccs1)Nc1ccc(Cl)cc1	none
Cc1csc(NC(=O)Nc2ccc(Cl)cc2)n1	none
COc1ccc(Nc2ncnc3c2oc2ccccc23)cc1	H69AR inhibit 39
CCOC(=O)c1c(C)c(C(=O)N2CCc3ccccc3C2)c(C)n1CC	H69AR inhibit 16
N#CCCn1cc(C(=O)O)c(-c2cc3ccccc3o2)n1	none (no result: H69AR inhibit, HUVEC inhibit, Fibroblast inh)
COc1cccc(C2C(C(=O)Nc3ccccc3)=C(C)N=c3s/c(=C/c4ccc(OCC(=O)O)cc4)c(=O)n32)c1 (centres undefined)	none (no result: H69AR inhibit, HUVEC inhibit, Fibroblast inh)
O=C(Nc1ccc(Cl)cc1)Nc1nc(-c2sccc2Br)cs1	HCT116 bCat-KO 3.8 (no result: H69AR inhibit, HUVEC inhibit, Fibroblast inh)
Oc1c(C(c2ccco2)N2CCN(C(c3ccccc3)c3ccccc3)CC2)sc2ncnn12 (centres undefined)	H69AR inhibit 33.3
CCOC(=O)N1CCc2c(sc3c2C(=O)NC(c2ccc(-c4ccc(Cl)cc4)o2)N3)C1 (centres undefined)	H69AR inhibit 30 (no result: HCT116 bCat-KO, HCT116 PTEN-null)
O=C(Oc1cccc2ccccc12)c1ccco1	none
COCCNC(=O)CSc1nc2ccc(N3CCOCC3)cc2c(=O)n1CCc1ccccc1	none
COC(=O)COc1ccc(S(=O)(=O)NCCC2=CCCCC2)cc1C	none
O=C(/C=C/c1ccccc1)c1ccc(NC2=NCCCS2)cc1	none (no result: H69AR inhibit, HUVEC inhibit, Fibroblast inh)
COc1ccc(CCn2c(=S)[nH]c3cc(C(=O)NCc4ccco4)ccc3c2=O)cc1OC	H69AR inhibit 4.4, HUVEC inhibit 7.3
Cc1cccc(C)c1N1CCN(c2ccc3nnc(C(F)(F)F)n3n2)CC1	H69AR inhibit 25, HUVEC inhibit 13
Cc1cc(C)c2cc(CN(CCO)C(=O)Nc3ccc(F)cc3)c(=O)[nH]c2c1	H69AR inhibit 38.1
CCOc1ccc(C(=O)NCC(=O)OCc2csc(-c3ccccc3)n2)cc1	none (no result: H69AR inhibit, HUVEC inhibit, Fibroblast inh)
Cc1cc(=O)n2[nH]c(C)c(-c3ccc(Cl)cc3)c2n1	H69AR inhibit 36.1
CC[n+]1cc(-c2ccccc2)nc(N2CCOCC2)n1	HUVEC inhibit 27
CC(=O)N1CCc2cc(S(=O)(=O)N3CCOCC3)ccc21	none
CCOC(=O)c1c(C)[nH]c(C)c1C(=O)CSc1nnc(-c2ccc(OC(F)F)cc2)o1	none
O=C(c1nn(Cc2ccccc2)c(=O)c2ccccc12)N1CCN(C/C=C/c2ccccc2)CC1	H69AR inhibit 31
Cc1ccc(Nc2nc3nonc3[nH]c2=O)cc1C	none
CN(Cc1ccccc1)S(=O)(=O)c1ccc(S(=O)(=O)N(Cc2ccc(F)cc2)C2CCCC2)cc1	H69AR inhibit 32
CCCN(CCC)CCSc1nc(O)c(C(C)C)c(=O)[nH]1	none
O=C(Nc1ccc2nc(-c3ccc(Br)o3)[nH]c2c1)c1cccs1	H69AR inhibit 38
CC(C)NC(=O)c1onc(CSc2cccc3ccccc23)c1C(=O)O	none (no result: H69AR inhibit, HUVEC inhibit, Fibroblast inh)
O=C(CSc1nc2ccccc2c(=O)n1CC1CCCO1)NCC1CCCO1 (centres undefined)	none
CCOC(=O)c1nnc(-c2ccc(C)cc2)nc1Sc1cccc(Cl)c1	H69AR inhibit 33
CC(O)CN1C(=O)C(CC(=O)Nc2ccc(Cl)cc2)SC1=Nc1ccccc1 (centres undefined)	H69AR inhibit 39
Cc1nn(-c2ccc(F)cc2)c(C)c1NS(=O)(=O)c1ccc(Cl)cc1	HUVEC inhibit 30
COc1ccc(N2CCN(S(=O)(=O)c3cccc(C(F)(F)F)c3)CC2)cc1	none
COCCNC(=O)COC(=O)/C=C/c1c(C)nn(Cc2ccc(Cl)cc2Cl)c1Cl	none
Cc1cc(C)cc(NC(=O)c2ccccc2NC(=O)CCC(=O)O)c1	none (no result: H69AR inhibit, HUVEC inhibit, Fibroblast inh)
CCCN(CCC)C(=O)CC(c1ccccc1)c1cc(Br)ccc1O (centres undefined)	H69AR inhibit 3.5
COC(=O)c1sc(N)c(C(=O)OC)c1COC(=O)c1c(C)noc1C	H69AR inhibit 19
COC(=O)c1cc(=O)nc2sc(-c3ccc(F)cc3)nn12	H69AR inhibit 35.6
COc1cccc(C2=CC(c3cc(OC)ccc3OC)n3nnnc3N2)c1 (centres undefined)	H69AR inhibit 5.4
COc1cc(C(=O)Nc2nc(-c3cccs3)cs2)cc(OC)c1OC	H69AR inhibit 14
Oc1ccc(/C=N/n2c(-c3ccco3)csc2=Nc2cccnc2)c(O)c1	none (no result: H69AR inhibit, HUVEC inhibit, Fibroblast inh)
CC(C)NC(=O)C1CC=CCC1C(=O)O (centres undefined)	none (no result: H69AR inhibit, HUVEC inhibit, Fibroblast inh)
COc1cc2c(=O)n(-c3ccc(C)cc3)c(=O)n(CC(=O)c3ccc4c(c3)OCO4)c2cc1OC	none
C[C@]12CCC(=O)C=C1CC[C@@H]1[C@@H]2CC[C@@]2(C)[C@H]1CC[C@]2(O)C(=O)CO	none
Nc1nc(Nc2ccc(Cl)cc2Cl)nc(C(F)(F)F)n1	none
Cc1ccc(S(=O)(=O)NC(CC(=O)NCc2ccco2)c2ccco2)cc1 (centres undefined)	none
COc1cc2c(cc1OC)C(C1C(=O)CCCC1=O)N(C(=O)CCl)CC2 (centres undefined)	none (no result: H69AR inhibit, HUVEC inhibit, Fibroblast inh)
Cc1cccc(S(=O)(=O)Nc2cccc(-c3cn4ccsc4n3)c2)c1	none (no result: H69AR inhibit, HUVEC inhibit, Fibroblast inh)
Cn1c(=O)oc2cc(S(=O)(=O)NCCC(=O)Nc3ccc4c(c3)OCCO4)ccc21	none
Cc1sc2nc(SCC(=O)NCc3ccco3)n(-c3ccccc3)c(=O)c2c1C	none
Cc1cc2nc(C)n(CCCNC(=O)Nc3ccc(C#N)cc3)c2cc1C	none
NC(=O)COC(=O)c1oc2ccccc2c1CSc1ccc(Cl)cc1	none (no result: H69AR inhibit, HUVEC inhibit, Fibroblast inh)
Cc1ccc(Cl)cc1N1CCN(C(=O)c2cc3c(=O)[nH]c4ccccc4c3n2C)CC1	HCT116 bCat-KO 5.6 (no result: H69AR inhibit, HUVEC inhibit, Fibroblast inh)
Cc1nn(C(=O)N2CCOCC2)c(C)c1C	HCT116 bCat-KO 0.9, HCT116 PTEN-null 0.9
COc1ccc2[nH]c(=O)c(CN(Cc3ccco3)C(c3nnnn3Cc3ccccc3)C(C)C)cc2c1 (centres undefined)	HCT116 PTEN-null 3.1
O=C(CCCc1nc(-c2ccccc2Cl)no1)NCc1cccnc1	H69AR inhibit 39
Cc1cc(C(=O)CSc2n[nH]c(N)n2)c(C)n1-c1ccc(F)cc1	H69AR inhibit 39.9
Cc1cc(Oc2ccccc2)nc(NCc2ccccc2)n1	none
CC12CCC(C(=O)NCC3CCCO3)(OC1=O)C2(C)C (centres undefined)	none
